Results from paper PMC7612733 (Biochemistry, 2022).

What was measured:
wt horcolin = biological target: T1, wt horcolin (Hordeum vulgare, UniProt Q5U9T2); test: 1H-15N HSQC-detected NMR titration with TITAN 2D lineshape modeling, wt horcolin; format: binding, Hordeum vulgare (barley)
T1 sequence (Q5U9T2 1-146): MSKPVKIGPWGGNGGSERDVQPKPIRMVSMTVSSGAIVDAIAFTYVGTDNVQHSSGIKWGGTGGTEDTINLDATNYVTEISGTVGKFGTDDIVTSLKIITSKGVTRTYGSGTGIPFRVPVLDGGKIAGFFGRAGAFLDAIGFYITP

D138A horcolin = biological target: T2, D138A horcolin (Hordeum vulgare, UniProt Q5U9T2, D138A); format: binding, Hordeum vulgare (barley)
T2 sequence (Q5U9T2 1-146 D138A): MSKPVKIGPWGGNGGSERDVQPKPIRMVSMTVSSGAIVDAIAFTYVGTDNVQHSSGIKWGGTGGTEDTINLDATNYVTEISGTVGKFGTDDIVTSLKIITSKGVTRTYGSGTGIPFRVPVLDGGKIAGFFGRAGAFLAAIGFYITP
In short: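 Uniformly 15N-labelled, C-terminally His-tagged D138A horcolin was expressed in E. coli BL21(DE3) in M9 medium and purified on Ni-NTA. Samples were in 25 mM Tris, 50 mM NaCl, 1 mM EDTA, 0.03% NaN3, 10% D2O, pH 7.4. 1H-15N HSQC spectra were recorded at 18 methyl-α-D-mannose concentrations from 0 to 167 mM. Lineshapes of 14 residues were globally fitted in TITAN; errors are SD of 100 bootstrap replicas.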

D39A horcolin = biological target: T3, D39A horcolin (Hordeum vulgare, UniProt Q5U9T2, D39A); format: binding, Hordeum vulgare (barley)
T3 sequence (Q5U9T2 1-146 D39A): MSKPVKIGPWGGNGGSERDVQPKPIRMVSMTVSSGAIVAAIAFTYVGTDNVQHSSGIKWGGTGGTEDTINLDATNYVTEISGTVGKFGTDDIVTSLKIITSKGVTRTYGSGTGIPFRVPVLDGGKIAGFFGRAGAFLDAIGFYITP
In short: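 15N-labelled D39A horcolin carried a C-terminal His tag, was expressed in E. coli BL21(DE3) in M9 medium and purified by Ni-NTA. NMR buffer was pH 7.4: 25 mM Tris, 50 mM NaCl, 1 mM EDTA, 0.03% NaN3, 10% D2O. HSQC spectra were taken over 21 methyl-α-D-mannose points from 0 to 914 mM. Sixteen residues were globally lineshape-fitted in TITAN; errors are SD of 100 bootstraps.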

crystal structure = biological target: the molecule itself; test: crystal structure
HIV gp120 = details: read-out: equilibrium dissociation constant (Kd); cited from earlier work
HIV-1 = details: cited from earlier work

## CO[C@H]1O[C@H](CO)[C@@H](O)[C@H](O)[C@@H]1O [mannose, methyl-α-D-mannose]
Wt horcolin; CBS1, wt horcolin, sequential model
  koff1: (2.4 ± 0.2) x 10^3 s^-1
Wt horcolin; CBS1, wt horcolin, sequential model, from koff and Kd
  kon1: (1.19 ± 0.08) x 10^5 M^-1s^-1
Wt horcolin; CBS2, wt horcolin, sequential model
  koff2: (2.5 ± 0.1) x 10^3 s^-1
Wt horcolin; CBS2, wt horcolin, sequential model, from koff and Kd
  kon2: (5.3 ± 0.2) x 10^5 M^-1s^-1
Wt horcolin; Kd1, CBS1, wt horcolin, two-binding-site non-cooperative (NC) model, cluster of four residues
  Kd: 59 ± 2 mM
Wt horcolin; Kd1, CBS1, wt horcolin, two-site sequential binding model, 25 °C, pH 7.4
  Kd: 19.9 ± 0.1 mM
Wt horcolin; Kd2, CBS2, wt horcolin, two-binding-site non-cooperative (NC) model, cluster of four residues
  Kd: 7.7 ± 0.1 mM
Wt horcolin; Kd2, CBS2, wt horcolin, two-site sequential binding model, 25 °C, pH 7.4
  Kd: 4.71 ± 0.02 mM
Wt horcolin; wt horcolin
  binding free energy difference ΔΔG^0 between CBS2 and CBS1: 0.85 kcal/mol
Wt horcolin; wt horcolin, sequential model
  fold higher affinity for CBS2 than CBS1: 4.2 fold
D138A horcolin
  Kd: 3.2 ± 0.3 mM
  fold increase of koff at CBS2, D138A versus wt: 2 fold
  fold increase of kon at CBS2, D138A versus wt: 3 fold
D138A horcolin; CBS2 only, D138A horcolin, two-state model
  koff2: (5.0 ± 0.4) x 10^3 s^-1
D138A horcolin; CBS2 only, D138A horcolin, from koff and Kd
  kon2: (1.6 ± 0.1) x 10^6 M^-1s^-1
D39A horcolin
  Kd: 55.6 ± 0.2 mM
  fold increase of koff at CBS1, D39A versus wt: 7 fold
  fold increase of kon at CBS1, D39A versus wt: 2.4 fold
D39A horcolin; CBS1 only, D39A horcolin, two-state model
  koff1: (16.4 ± 0.7) x 10^3 s^-1
D39A horcolin; CBS1 only, D39A horcolin, from koff and Kd
  kon1: (2.9 ± 0.1) x 10^5 M^-1s^-1
D39A horcolin; D138A (CBS2) versus D39A (CBS1) horcolin
  ΔΔG^0 between the two single-site binding events: 1.7 kcal/mol
D39A horcolin; D138A versus D39A horcolin
  factor of difference in koff between single-binding-site mutants: 3.3
  fold difference in kon between single-binding-site mutants: 5.3 fold

B1: horcolin (natural protein, Hordeum vulgare (barley))
chain: MSKPVKIGPWGGNGGSERDVQPKPIRMVSMTVSSGAIVDAIAFTYVGTDNVQHSSGIKWGGTGGTEDTINLDATNYVTEISGTVGKFGTDDIVTSLKIITSKGVTRTYGSGTGIPFRVPVLDGGKIAGFFGRAGAFLDAIGFYITP
Crystal structure
  stoichiometry N: 2

B2: horcolin: dimeric mannose-specific jacalin-related lectin from Hordeum vulgare (barley), 146 amino acids per protomer (protein)
chain: MSKPVKIGPWGGNGGSERDVQPKPIRMVSMTVSSGAIVDAIAFTYVGTDNVQHSSGIKWGGTGGTEDTINLDATNYVTEISGTVGKFGTDDIVTSLKIITSKGVTRTYGSGTGIPFRVPVLDGGKIAGFFGRAGAFLDAIGFYITP
HIV gp120
  Kd: 14.4 nM
HIV-1
  HIV-1 neutralization: has the ability to neutralize HIV-1
